Active and inactive are the calls of the source. The calls are words filed in the database; no cut-off is given here.
Tests used:
P388 = experiment: Cytotoxicity against mouse P388 cells by MTT assay; assay type: functional, cell-based
Salmonidae [1] = experiment: Binding affinity to salmon testes duplex DNA assessed as transition temperature
Outline: (§1)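 Thermal melting. Salmon testes duplex DNA at 15 μM base pairs, with macrocyclic ligand at 15 μM. Telomeric d[T2G3(T2AG3)3A] at 4 μM strand, with macrocyclic ligand at 20 μM. Buffer was 10 mM EPPS pH 7.5, with KCl added to 50 mM total K+. Transition temperature was taken for DNA with and without ligand.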

Homo sapiens [2] = species on record: Homo sapiens; experiment: Effect on thermal stability of G-quadruplex human telomeric DNA sequence d[T2G3(T2AG3)3A] assessed as transition temperature; outline: as §1
[3] = Cytotoxicity against human KBV1 cells by MTT assay; assay type: functional, cell-based; conditions: KB-V1
[4] = Cytotoxicity against human KB3-1 cells by MTT assay; assay type: functional, cell-based; conditions: KB 3-1
[5] = Cytotoxicity against human KBH5.0 cells by MTT assay; assay type: functional, cell-based; conditions: KBH5.0 cell
Salmonidae [6] = experiment: Effect on thermal stability of salmon testes duplex DNA assessed as transition temperature; outline: as §1
[7] = Cytotoxicity against human RPMI8402 cells by MTT assay; assay type: functional, cell-based; conditions: RPMI 8402
Homo sapiens [8] = species on record: Homo sapiens; experiment: Binding affinity to […] human telomeric DNA sequence d[T2G3(T2AG3)3A] assessed as transition temperature; outline: as §1

CC(C)[C@@H]1NC(=O)c2coc(n2)-c2coc(n2)-c2coc(n2)C/C=C/c2coc(n2)-c2coc(n2)-c2coc1n2
IC50 (P388): 0.045 µM | Activity (Salmonidae [1]): inactive | Activity (Homo sapiens [2]): Active | IC50 [3]: 3.3 µM | IC50 [4]: 0.038 µM | IC50 [5]: 0.043 µM | Activity (Salmonidae [6]): inactive | IC50 [7]: 0.025 µM | Activity (Homo sapiens [8]): Active

CC(C)[C@@H]1NC(=O)c2coc(n2)-c2coc(n2)-c2coc(n2)[C@H](C(C)C)NC(=O)c2coc(n2)-c2coc(n2)-c2coc1n2 [HEXAOXAZOLE DIVALINE]
IC50 (P388): 0.5 µM | Activity (Salmonidae [1]): inactive | Activity (Homo sapiens [2]): Active | IC50 [3]: 8 µM | IC50 [4]: 0.3 µM | IC50 [5]: 0.5 µM | Activity (Salmonidae [6]): inactive | IC50 [7]: 0.41 µM | Activity (Homo sapiens [8]): Active
